# FXIa inh – inhibitors of human coagulation factor XIa; inhibition, % at 5 µM; hit rate 0.14% among 220,000; P03951; purified FXIa, Boc-Glu-Ala-Arg-AMC fluorogenic substrate;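 active = inhibition of at least 40%; inactive = inhibition below 40%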;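 also: fluorescence of freed AMC excited at 355 nm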
# hK5 inh – blocks human kallikrein 5 protease activity. recombinant hK5, fluorogenic AMC substrate cleavage. inhibition, % at 5 µM. hit rate 0.59% among 210,000;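 active = inhibition of 40% or more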
# Tb hexokinase – T. brucei hexokinase 1 inhibition. recombinant TbHK1, G6PDH-coupled NADH A340. inhibition, % at 10 µM. hit rate 0.11% among 220,000. AID 1430;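 active = inhibition of 50% or more in the single-dose primary screen; inactive = inhibition below 50%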
# FXIIa inh – blocks human coagulation factor XIIa protease activity | AID 800 | hit rate 0.3% among 220,000 | purified FXIIa, Boc-QGR-AMC fluorogenic substrate, 2 h | inhibition, % at 5 µM; in the data active = inhibition above about 40%
# Target sequence (P00748 20-372 limits assumed): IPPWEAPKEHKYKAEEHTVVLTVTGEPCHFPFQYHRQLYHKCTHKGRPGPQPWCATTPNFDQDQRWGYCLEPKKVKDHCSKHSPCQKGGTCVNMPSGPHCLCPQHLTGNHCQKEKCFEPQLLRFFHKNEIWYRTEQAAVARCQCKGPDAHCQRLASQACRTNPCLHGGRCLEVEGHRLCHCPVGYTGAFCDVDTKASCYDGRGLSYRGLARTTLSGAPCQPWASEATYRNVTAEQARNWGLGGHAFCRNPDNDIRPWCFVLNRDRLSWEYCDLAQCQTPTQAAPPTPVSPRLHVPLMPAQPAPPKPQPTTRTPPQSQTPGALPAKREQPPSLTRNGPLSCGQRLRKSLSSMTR
# Target sequence (P00748 373-615 limits assumed): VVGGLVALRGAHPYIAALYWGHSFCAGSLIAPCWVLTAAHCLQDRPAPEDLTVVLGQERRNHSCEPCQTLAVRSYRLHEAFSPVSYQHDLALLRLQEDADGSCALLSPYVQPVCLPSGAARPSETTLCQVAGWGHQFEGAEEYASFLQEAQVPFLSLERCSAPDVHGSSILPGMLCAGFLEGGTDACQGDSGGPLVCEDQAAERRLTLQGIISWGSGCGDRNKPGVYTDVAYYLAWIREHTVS
# Thrombin inh – thrombin (human) inhibition; P00734; alpha-thrombin, Boc-VPR-AMC fluorogenic substrate cleavage; inhibition, % at 5 µM; hit rate 0.26% among 220,000; AID 1046;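 active = inhibition at or above 40%; inactive = inhibition below 40%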
#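 System: Human alpha-thrombin protein | Medium: pH 7.5 Tris (50 mM) with NaCl 150 mM, Tween 20 0.05% | Times: Enzyme reaction carried out at room temperature | Detection: AMC fluorescence, 355/460 nm | Evaluation: Percent inhibition scaled between no-compound controls and no-enzyme blanks | Benchmarks: Enzyme without compound as high, wells lacking enzyme as low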
# Hits are given with their value; - = inactive; . = no result shown. Most compounds without a hit are left out; they make up all but 1.1% or so of the library.
SMILES,FXIa inh,hK5 inh,Tb hexokinase,FXIIa inh,Thrombin inh
Cc1nnc(NC(=O)c2cccc(F)c2)s1,-,44,-,-,-
Cc1cccc(C)c1OCC(=O)NCC1CCCO1 (centres undefined),-,-,-,-,-
Cc1ccccc1C(=O)OCCN(C)Cc1ccccc1,-,-,-,-,-
CCn1nc([N+](=O)[O-])c2c(-c3nc4ccccc4o3)c(N)n(CCCOC)c2c1=O,-,-,-,-,-
c1ccc(N2CCN(c3ccccc3)C2c2cccs2)cc1,-,-,-,-,-
Cc1noc(C)c1CSc1nc2ccccc2c(=O)n1-c1ccccc1,-,-,-,-,-
COC(=O)c1cc2occc2n1CC(=O)Nc1ccc(OC)c(OC)c1,-,-,-,-,-
Cc1onc(-c2c(F)cccc2Cl)c1-c1nnc(-c2ccc(C(F)(F)F)cc2)o1,-,-,-,57,-
CCOc1ccc(N(CC(=O)Nc2cc(C)ccc2C)S(=O)(=O)c2c(C)[nH]c(=O)[nH]c2=O)cc1,-,-,-,100,-
O=C1c2ccccc2C(=O)N1OS(=O)(=O)c1ccccc1,43,-,-,76,-
CCN(CC)S(=O)(=O)c1ccc2c(c1)c(=O)c(C(=O)NCCOC)cn2C,-,-,-,-,-
CSc1nc2cc3c(cc2n1C(=O)c1ccc(C)cc1)OCCO3,67,-,-,-,88
Cc1ccc(OCc2nnc(SCC(=O)O)n2N)cc1,-,-,-,45,-
CC1CC(C)(C)NC(=S)N1CCC(=O)NCCc1ccc(Cl)cc1 (centres undefined),-,-,-,-,-
Cc1ccc(N2C(=O)CC(Sc3nc4ccccc4o3)C2=O)cc1Cl (centres undefined),-,-,-,-,-
CCOC(=O)N1CCN(C(=O)/C(=C\c2ccc(SC)cc2)NC(=O)c2ccccc2)CC1,-,-,-,-,-
O=C(c1cccs1)n1nc(-c2ccc(Cl)cc2)nc1NCc1ccco1,-,-,-,-,-
C/C(=N\NC(=O)c1cccc(N/N=C(\C)c2ccccc2)c1)c1ccccc1,-,-,-,63,-
O=C(NCc1ccco1)c1c[nH]c2ccc(S(=O)(=O)N3CCOCC3)cc2c1=O,-,-,-,-,74
O=C1NCCN/C1=C\C(=O)c1cccc(Br)c1,-,-,-,-,-
S=c1[nH]cnc2sc(Nc3ccccc3)nc12,-,-,-,-,-
C=CCn1c(SCc2c(C)noc2C)nc2ccccc2c1=O,-,-,-,-,-
Cn1cccc1/C=C1\SC(=S)N(NC(=O)c2ccccc2O)C1=O,-,-,-,-,-
C=C(C)CSc1nnc(CCCCCNC(=O)OC(C)(C)C)o1,-,-,-,-,-
C=CCc1cccc(/C=N/NC(=O)CCCNc2ccc(C)cc2)c1O,-,47,-,-,-
SMILES,FXIa inh,hK5 inh,Tb hexokinase,FXIIa inh,Thrombin inh
CC1CCN(S(=O)(=O)c2ccc3c(c2)c(=O)c(C(=O)NCc2ccco2)cn3C)CC1,-,-,-,-,-
COc1ccc(C(=O)N/C(=C\c2cn(C)c3ccccc23)C(=O)OCC(C)C)cc1,-,-,-,-,-
CCCCOC(=O)c1ccc(NC(=O)C(=O)NCc2ccco2)cc1,-,-,-,99,-
CCOC(=O)CSC1=NC(=O)/C(=C\c2ccc(OC(C)=O)cc2)S1,-,53,-,-,-
CCCCNC(=O)C1COc2ccccc2O1 (centres undefined),-,-,-,-,-
CC(C)Cc1cc(C(=O)NCCN2CCOCC2)no1,-,44,-,-,-
Cc1c(C(=O)N2CCOCC2)sc2ncnc(N3CCc4ccccc4C3)c12,-,-,-,45,-
Cc1nc(C)c(NC(=O)N2CCc3ccccc32)cc1NC(=O)N1CCc2ccccc21,-,76,-,-,-
CC(C)(C)NC(=O)c1cc([N+](=O)[O-])ccc1N1CCCCC1,-,63,-,-,73
CCN(CC)S(=O)(=O)c1ccc2c(c1)c(=O)c(C(=O)NCc1ccc3c(c1)OCO3)cn2C,-,-,-,-,64
CCOC(=O)c1sc(N(C)C(C)=O)nc1C,-,-,-,42,-
O=C(/C=C/c1cccc(Cl)c1)NCc1ccncc1,-,47,-,-,-
N#Cc1ccccc1Sc1ccccc1C(=O)OCc1nnc(-c2ccccc2)o1,-,-,58,-,-
Cc1n[nH]c(C)c1CCC(=O)N/N=C/c1c(C)[nH]c2ccccc12,-,-,-,-,-
C=CCc1cccc(/C=N/NC(=O)CNc2cccc3ccccc23)c1O,-,-,-,-,-
CCn1c(C)nc2cc(C(=O)NNC(=S)Nc3ccccc3OC)ccc21,-,-,-,-,-
CCOC(=O)c1sc(N)c(C#N)c1CSc1nc2ccc(C)cc2[nH]1,-,40,-,-,-
CCSc1nnc(NC(=O)CSc2nnc(CNC(=O)c3ccc(OC)c(OC)c3)o2)s1,-,-,-,-,-
NC(=O)N/N=C/c1ccc(OCc2cccc(Cl)c2)cc1,-,-,-,-,-
Cc1nn(Cc2cccc(F)c2)c(C)c1NC(=O)c1c(Cl)cnn1C,-,-,-,-,-
CCOCCCn1cnc2c(c1=O)c1nc3ccccc3nc1n2-c1ccccc1,-,-,-,54,-
C=CCn1c(SCC(=O)c2[nH]c(C)c(C(=O)OCC)c2C)nc2scc(-c3ccc(OC)cc3)c2c1=O,-,-,-,-,-
COc1cc(/C=C2/C(=O)NN(c3cccc(C)c3)C2=O)ccc1OC(=O)c1ccco1,-,60,-,-,-
CCc1c(C)nc(SC(C(=O)O)c2ccccc2)c(C#N)c1C (centres undefined),-,-,-,-,-
Cc1ccc2cc(CN(C(=O)c3cccs3)c3ccccc3)c(=O)[nH]c2c1,-,62,-,74,-
SMILES,FXIa inh,hK5 inh,Tb hexokinase,FXIIa inh,Thrombin inh
CCOC(=O)N1CCN(S(=O)(=O)c2cc([N+](=O)[O-])c(C)cc2C)CC1,-,-,-,-,-
Cc1cc(C(=O)NNC(=S)NC(C)c2ccccc2)c2ccccc2n1 (centres undefined),-,-,-,-,-
NC(=O)COC(=O)c1ccc(Cl)c(S(=O)(=O)N2CCN(c3ccc(F)cc3)CC2)c1,-,45,-,-,-
O=C(O)Cc1ccc(NC(=O)CCN2C(=O)c3ccc([N+](=O)[O-])cc3C2=O)cc1,-,-,-,100,-
Cc1cc(C(F)(F)F)nc(NCc2cccnc2)n1,-,-,79,-,-
CCCCNC(=O)NC1CCCC1,-,-,-,-,-
CCn1c(SCC(=O)c2ccc(Cl)cc2)nnc1C(C)C,-,-,-,-,-
Cc1ccc(CNC(=O)C(C)OC(=O)c2ccco2)cc1 (centres undefined),-,-,-,-,-
CC(=O)c1ccc(NC(=O)COC(=O)CCc2ccc(S(=O)(=O)N3CCOCC3)cc2)cc1,-,-,-,-,-
Cc1c(NC(=S)/C=C2\N(C)c3ccccc3C2(C)C)c(=O)n(-c2ccccc2)n1C,-,67,-,-,-
COc1ccc(C2CC(=O)C(C(c3ccc(O)cc3)C3C(=O)CC(c4ccc(OC)cc4)CC3=O)C(=O)C2)cc1 (centres undefined),-,50,-,45,-
CCN1CCN(C(=O)c2sc3ncnc(N4CCc5ccccc5C4)c3c2C)CC1,-,-,-,-,-
C/C(=N\NC(=O)c1cccc(N/N=C(\C)c2ccncc2)c1)c1ccncc1,-,-,-,-,-
CCCC(C)NC1=NCCCCC1 (centres undefined),-,56,-,-,-
